Assays:
[1] = tested on: Escherichia coli; assay: Antibacterial activity against Escherichia coli ATCC 25922 after 24 hrs; assay type: functional; details: ATCC 25922, 24 h
Procedure, shortened: (§1)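 Broth microdilution. Mid-log bacteria in MHB at a final (0.5−1) × 10^5 CFU/mL were mixed with equal volumes of peptide serially diluted in 0.2% BSA. Plates were incubated 24 h at 37 °C and read at A492. MIC is the lowest concentration inhibiting 95% of growth. Each test was repeated at least 3 times.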

[2] = tested on: Escherichia coli; assay: Antibacterial activity against Escherichia coli 1005 after 24 hrs; assay type: functional; details: Escherichia coli, 1005, 24 h; procedure, shortened: as §1
[3] = tested on: Salmonella typhimurium; assay: Antibacterial activity against Salmonella typhimurium ATCC 14028 after 24 hrs; assay type: functional, Salmonella enterica subsp. enterica serovar Typhimurium; details: Salmonella enterica, ATCC 14028, 24 h; procedure, shortened: as §1
[4] = tested on: Staphylococcus aureus; assay: Antibacterial activity against Staphylococcus aureus ATCC 29213 after 24 hrs; assay type: functional; details: ATCC 29213, 24 h
Procedure, shortened: (§2)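 Modified NCCLS broth microdilution. Mid-log bacteria at (0.5−1) × 10^5 CFU/mL in MHB were mixed 1:1 with peptide serially diluted in 0.2% BSA and incubated 24 h at 37 °C. Absorbance was read at 492 nm; MIC is the lowest concentration inhibiting 95% of growth. At least 3 repeats.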

[5] = tested on: Staphylococcus epidermidis; assay: Antibacterial activity against Staphylococcus epidermidis ATCC 12228 after 24 hrs; assay type: functional; details: ATCC 12228, 24 h; procedure, shortened: as §1
[6] = tested on: Staphylococcus aureus; assay: Antibacterial activity against Staphylococcus aureus ATCC 25923 after 24 hrs; assay type: functional; details: ATCC 25923, 24 h; procedure, shortened: as §2
[7] = tested on: Escherichia coli; assay: Bactericidal activity against Escherichia coli ATCC 25922; assay type: functional; details: read-out: MBC99.9
Procedure, shortened: (§3)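 Wells from the 24 h, 37 °C MHB microdilution plates (bacteria at a final (0.5−1) × 10^5 CFU/mL; peptide diluted in 0.2% BSA) were plated on agar and incubated overnight. MBC is the lowest concentration killing >99.9% of cells. Each test was reproduced at least 3 times.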

[8] = tested on: Escherichia coli; assay: Bactericidal activity against Escherichia coli 1005; assay type: functional; details: read-out: MBC99.9; procedure, shortened: as §3
[9] = Bactericidal activity against Salmonella pullorum ATCC 7913; assay type: functional, Salmonella enterica subsp. enterica serovar Pullorum; details: Salmonella enterica, read-out: MBC99.9; procedure, shortened: as §3
[10] = tested on: Staphylococcus aureus; assay: Bactericidal activity against Staphylococcus aureus ATCC 29213; assay type: functional; details: read-out: MBC99.9; procedure, shortened: as §3
[11] = tested on: Staphylococcus epidermidis; assay: Bactericidal activity against Staphylococcus epidermidis ATCC 12228; assay type: functional; details: read-out: MBC99.9; procedure, shortened: as §3
[12] = tested on: Candida albicans; assay: Antifungal activity against Candida albicans SP3903 after 48 hrs by broth microdilution method; assay type: functional; details: SP3903, 48 h
Procedure, shortened: (§4)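 Modified CLSI M27-A2 broth microdilution. Yeast at (0.5−1) × 10^3 CFU/mL in MOPS-buffered RPMI 1640 was mixed 1:1 with peptide serially diluted in 0.2% BSA and incubated 48 h at 28 °C. Absorbance was read at 492 nm; MIC is the lowest concentration inhibiting 95% of growth. Triplicate, three biological replicates.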

[13] = tested on: Candida albicans; assay: Antifungal activity against Candida albicans SP3902 after 48 hrs by broth microdilution method; assay type: functional; details: SP3902, 48 h; procedure, shortened: as §4
[14] = tested on: Candida albicans; assay: Antifungal activity against Candida albicans SP3876 after 48 hrs by broth microdilution method; assay type: functional; details: SP3876, 48 h; procedure, shortened: as §4
[15] = tested on: Candida albicans; assay: Antifungal activity against fluconazole-resistant Candida albicans 56452 after 48 hrs by broth microdilution method; assay type: functional; details: Candida albicans, 56452, 48 h; procedure, shortened: as §4
[16] = tested on: Candida albicans; assay: Antifungal activity against fluconazole-resistant Candida albicans 56214 after 48 hrs by broth microdilution method; assay type: functional; details: Candida albicans, 56214, 48 h; procedure, shortened: as §4
[17] = tested on: Candida albicans; assay: Antifungal activity against Candida albicans 14936 after 48 hrs by broth microdilution method; assay type: functional; details: Candida albicans, 14936, 48 h; procedure, shortened: as §4
[18] = tested on: Candida tropicalis; assay: Antifungal activity against Candida tropicalis cgmcc 2.1975 after 48 hrs by broth microdilution method; assay type: functional; details: cgmcc 2.1975, 48 h
Procedure, shortened: (§5)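 Modified CLSI M27-A2 broth microdilution. Yeast were suspended in MOPS-buffered RPMI 1640 at a final (0.5−1) × 10^3 CFU/mL and mixed 1:1 with peptide serially diluted in 0.2% BSA. Plates were incubated 48 h at 28 °C and read at A492. MIC is the lowest concentration giving 95% inhibition. Run in triplicate with three biological replicates.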

[19] = tested on: Pichia kudriavzevii; assay: Antifungal activity against Candida krusei cgmcc 2.1857 after 48 hrs by broth microdilution method; assay type: functional; details: cgmcc 2.1857, 48 h; procedure, shortened: as §5
[20] = tested on: Candida albicans; assay: Fungicidal activity against Candida albicans cgmcc 2.2086 after 96 hrs; assay type: functional; details: cgmcc 2.2086, 96 h, read-out: MFC99.9
Procedure, shortened: (§6)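 After the 48 h, 28 °C broth microdilution in MOPS-buffered RPMI 1640 (inoculum (0.5−1) × 10^3 CFU/mL), 50 μL from each well was plated on YM agar for a further 48 h at 28 °C. MFC is the lowest concentration killing at least 99.9% of cells. Triplicate, three biological replicates.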

[21] = tested on: Candida albicans; assay: Fungicidal activity against Candida albicans SP3876 after 96 hrs; assay type: functional; details: SP3876, 96 h, read-out: MFC99.9; procedure, shortened: as §6
[22] = tested on: Candida albicans; assay: Fungicidal activity against Candida albicans isolated from alveolar fluid after 96 hrs; assay type: functional; details: read-out: MFC99.9; procedure, shortened: as §6
[23] = tested on: Candida albicans; assay: Fungicidal activity against fluconazole-resistant Candida albicans 17546 after 96 hrs; assay type: functional; details: Candida albicans, 17546, 96 h; read-out: MFC99.9; procedure, shortened: as §6
[24] = tested on: Candida tropicalis; assay: Fungicidal activity against Candida tropicalis cgmcc 2.1975 after 96 hrs; assay type: functional; details: cgmcc 2.1975, 96 h, read-out: MFC99.9
Procedure, shortened: (§7)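 Wells from the 48 h, 28 °C RPMI 1640/MOPS microdilution plates were plated on YM agar and incubated a further 48 h at 28 °C. MFC is the lowest concentration killing at least 99.9% of cells. Run in triplicate with three biological replicates.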

[25] = tested on: Candida parapsilosis; assay: Fungicidal activity against Candida parapsilosis cgmcc 2.3989 after 96 hrs; assay type: functional; details: Lodderomyces parapsilosis, cgmcc 2.3989, 96 h; read-out: MFC99.9; procedure, shortened: as §7
[26] = tested on: Escherichia coli; assay: Antibacterial activity against Escherichia coli ATCC 25922 after 18 hrs in presence of KCl by broth dilution method; assay type: functional; details: ATCC 25922, 18 h
[27] = tested on: Escherichia coli; assay: Antibacterial activity against Escherichia coli ATCC 25922 after 18 hrs in presence of FeCl3 by broth dilution method; assay type: functional; details: ATCC 25922, 18 h
[28] = tested on: Candida albicans; assay: Antifungal activity against Candida albicans cgmcc 2.2086 in presence of NaCl by broth dilution method; assay type: functional
[29] = tested on: Candida albicans; assay: Antifungal activity against Candida albicans cgmcc 2.2086 in presence of MgCl2 by broth dilution method; assay type: functional
[30] = tested on: Candida albicans; assay: Antifungal activity against Candida albicans cgmcc 2.2086 in presence of ZnCl2 by broth dilution method; assay type: functional
[31] = tested on: Candida albicans; assay: Antifungal activity against Candida albicans cgmcc 2.2086 in presence of FeCl3 by broth dilution method; assay type: functional
[32] = tested on: Candida albicans; assay: Antifungal activity against Candida albicans 58288 after 48 hrs by broth microdilution method; assay type: functional; details: Candida albicans, 58288, 48 h; procedure, shortened: as §4
[33] = tested on: Candida albicans; assay: Fungicidal activity against Candida albicans 58288 after 96 hrs; assay type: functional; details: Candida albicans, 58288, 96 h; read-out: MFC99.9; procedure, shortened: as §6

Substance	MIC95 [1]	MIC95 [2]	MIC95 [3]	MIC95 [4]	MIC95 [5]	MIC95 [6]	MBC [7]	MBC [8]	MBC [9]	MBC [10]	MBC [11]	MIC95 [12]	MIC95 [13]	MIC95 [14]	MIC95 [15]	MIC95 [16]	MIC95 [17]	MIC95 [18]	MIC95 [19]	MFC [20]	also measured
H-RFFRRFRRFFR-NH2	8 µM	8 µM	4 µM	8 µM	4 µM	4 µM	8 µM	8 µM	8 µM	16 µM	4 µM	4 µM	8 µM	8 µM	8 µM	8 µM	8 µM	2 µM	2 µM	16 µM	MFC [21]: 8 µM; MFC [22]: 16 µM; MFC [23]: 8 µM; MFC [24]: 4 µM; MFC [25]: > 64 µM; MIC [26]: 8 µM; MIC [27]: 8 µM; MIC [28]: 32 µM; MIC [29]: 8 µM; MIC [30]: 8 µM; MIC [31]: 8 µM; MIC95 [32]: 4 µM; MFC [33]: 16 µM
H-RRIRIIIRIRR-NH2	4 µM	4 µM	4 µM	4 µM	4 µM	4 µM	4 µM	4 µM	4 µM	8 µM	4 µM	1 µM	2 µM	1 µM	1 µM	1 µM	2 µM	1 µM	2 µM	2 µM	MFC [21]: 1 µM; MFC [22]: 4 µM; MFC [23]: 2 µM; MFC [24]: 2 µM; MFC [25]: 8 µM; MIC [26]: 4 µM; MIC [27]: 4 µM; MIC [28]: 4 µM; MIC [29]: 2 µM; MIC [30]: 2 µM; MIC [31]: 2 µM; MIC95 [32]: 2 µM; MFC [33]: 2 µM
H-RLLRRLRRLLR-NH2	4 µM	4 µM	8 µM	4 µM	4 µM	8 µM	16 µM	4 µM	32 µM	16 µM	4 µM	4 µM	4 µM	4 µM	8 µM	8 µM	8 µM	2 µM	4 µM	16 µM	MFC [21]: 8 µM; MFC [22]: 16 µM; MFC [23]: 16 µM; MFC [24]: 4 µM; MFC [25]: 16 µM; MIC [26]: 4 µM; MIC [27]: 16 µM; MIC [28]: 16 µM; MIC [29]: 32 µM; MIC [30]: 8 µM; MIC [31]: 8 µM; MIC95 [32]: 4 µM; MFC [33]: 16 µM
H-RRWRWWWRWRR-NH2	4 µM	4 µM	4 µM	2 µM	4 µM	4 µM	4 µM	4 µM	4 µM	4 µM	8 µM	4 µM	4 µM	2 µM	4 µM	4 µM	8 µM	2 µM	2 µM	8 µM	MFC [21]: 4 µM; MFC [22]: 8 µM; MFC [23]: 4 µM; MFC [24]: 4 µM; MFC [25]: 16 µM; MIC [26]: 4 µM; MIC [27]: 4 µM; MIC [28]: 8 µM; MIC [29]: 4 µM; MIC [30]: 4 µM; MIC [31]: 4 µM; MIC95 [32]: 2 µM; MFC [33]: 8 µM
H-IIRRIRRII-NH2	32 µM	16 µM	64 µM	64 µM	64 µM	> 64 µM	32 µM	32 µM	> 64 µM	> 64 µM	> 64 µM	> 64 µM	> 64 µM	> 64 µM	64 µM	64 µM	> 64 µM	4 µM	16 µM	64 µM	MFC [21]: > 64 µM; MFC [22]: > 64 µM; MFC [23]: > 64 µM; MFC [24]: 8 µM; MFC [25]: > 64 µM; MIC [26]: 32 µM; MIC [27]: 64 µM; MIC [28]: 64 µM; MIC [29]: 64 µM; MIC [30]: 64 µM; MIC [31]: 64 µM; MIC95 [32]: > 64 µM; MFC [33]: 64 µM

Source: ChEMBL document CHEMBL4177755, “Combating Drug-Resistant Fungi with Novel Imperfectly Amphipathic Palindromic Peptides” (J Med Chem, 2018)
